Assays:
[1] = molecular target: T1, 3-oxo-5-alpha-steroid 4-dehydrogenase 1 (Homo sapiens, UniProt P18405); assay: In vitro inhibitory activity against human type 1 5-alpha reductase
T1 sequence (P18405 whole entry): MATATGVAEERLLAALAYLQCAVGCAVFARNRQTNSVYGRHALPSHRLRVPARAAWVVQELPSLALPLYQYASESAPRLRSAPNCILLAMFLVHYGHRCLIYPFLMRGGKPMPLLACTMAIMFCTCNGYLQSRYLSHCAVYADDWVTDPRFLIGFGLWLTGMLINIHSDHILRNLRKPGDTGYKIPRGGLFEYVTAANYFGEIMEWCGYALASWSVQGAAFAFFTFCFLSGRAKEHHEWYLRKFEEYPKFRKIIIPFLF
Procedure, shortened: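 Used microsomes from baculovirus-infected SF-9 cells expressing recombinant human type 1 5AR, at final enzyme 0.05–5 nM. Buffer at pH 7 and 37 °C contained an NADPH-regenerating system. Inhibitor was preincubated 10 min before adding 100 nM [3H]testosterone.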

[2] = molecular target: T2, 3-oxo-5-alpha-steroid 4-dehydrogenase 2 (Homo sapiens, UniProt P31213); assay: In vitro inhibitory activity against human type 2 5-alpha reductase
T2 sequence (P31213 whole entry): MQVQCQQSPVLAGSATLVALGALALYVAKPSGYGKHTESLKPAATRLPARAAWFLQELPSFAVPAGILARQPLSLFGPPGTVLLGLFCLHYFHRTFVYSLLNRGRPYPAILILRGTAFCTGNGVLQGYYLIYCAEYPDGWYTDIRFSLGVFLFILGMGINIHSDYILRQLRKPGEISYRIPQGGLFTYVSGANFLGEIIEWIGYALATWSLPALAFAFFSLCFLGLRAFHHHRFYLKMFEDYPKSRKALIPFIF

[3] = In vitro inhibitory activity against human adrenal 3-beta hydroxy-delta 5-teroid isomerase
Procedure, shortened: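 Microsomes were prepared from human adrenal tissue by homogenization and differential centrifugation. Inhibitor in 50% DMSO was preincubated 10 min at 37 °C in 100 mM potassium phosphate pH 7.5 with 1 mM NAD+. The reaction was started with 100 nM [3H]DHEA and quenched in ethanol after 15 min. DHEA-to-androstenedione conversion was measured by radio-HPLC.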

Rattus norvegicus = assay: In vivo inhibition of T stimulated prostate growth in rats was reported after oral administration at a dose 10 mg/kg/day; assay type: functional, Prostate gland
Procedure, shortened: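 Rats were castrated, and 7 days later dosed orally once daily for 7 days at 10 mg/kg/day in 1 part cremophor:2 parts saline:0.5% Tween 80 (8 rats/group). Testosterone (40 μg/kg sc in corn oil) was given 4 h after each dose. Ventral prostates were weighed on day 8. Weight reduction was expressed as a percent of the finasteride reduction versus T-treated vehicle controls.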

| Structure (SMILES) | Ki [1] | IC50 [2] | Ki [3] | Reduction (Rattus norvegicus) |
| --- | --- | --- | --- | --- |
| CCN(CC)C(=O)[C@H]1CC[C@H]2[C@@H]3CC[C@H]4N(C)C(=O)CC[C@]4(C)[C@H]3CC[C@]12C | 5 nM | 0.23 nM | 20 nM |  |
| C[C@]12CCC(=O)C=C1NCC1C2CC[C@@]2(C)C1CC[C@@H]2C(=O)N1CCOCC1 (stereo partly specified) |  |  | 190 nM |  |
| COC(=O)[C@H]1CCC2C3CNC4=CC(=O)CC[C@]4(C)C3CC[C@@]21C (stereo partly specified) |  |  | 12 nM |  |
| C[C@]12CCC(=O)C(Br)=C1NCC1C2CC[C@@]2(C)C1CC[C@@H]2C(=O)NC12CC3CC(CC(C3)C1)C2 (stereo partly specified) | 4.5 nM | < 0.1 nM | 13 nM |  |
| CCN(CC)C(=O)[C@H]1CCC2C3CN(C#N)C4=CC(=O)CC[C@]4(C)C3CC[C@@]21C (stereo partly specified) | 8300 nM | 42 nM | 1500 nM |  |
| CN1CC2C(CC[C@@]3(C)C2CC[C@@H]3C(=O)NC(C)(C)C)[C@@]2(C)C=CC(=O)C=C12 (stereo partly specified) | 1400 nM | 6.7 nM | 62 nM |  |
| C[C@]12CCC(=O)C=C1NCC1C2CC[C@@]2(C)C1CC[C@@H]2C(=O)c1c(F)cccc1F (stereo partly specified) | 39 nM | < 0.1 nM | 11 nM |  |
| CCN(CC)C(=O)[C@H]1CCC2C3CNC4=C(Br)C(=O)CC[C@]4(C)C3CC[C@@]21C (stereo partly specified) | 97 nM | 2.1 nM | 13 nM |  |
| CC1=C2N(C)CC3C(CC[C@@]4(C)C3CC[C@@H]4C(=O)NC34CC5CC(CC(C5)C3)C4)[C@@]2(C)CCC1=O (stereo partly specified) | 6.2 nM | 0.4 nM | 18 nM |  |
| CON(C)C(=O)[C@H]1CCC2C3CNC4=CC(=O)CC[C@]4(C)C3CC[C@@]21C (stereo partly specified) |  |  | 50 nM |  |
| CCCCCCCCC(=O)[C@H]1CCC2C3CNC4=CC(=O)CC[C@]4(C)C3CC[C@@]21C (stereo partly specified) | 1 nM | < 0.1 nM | 7.5 nM |  |
| CN1CC2C(CC[C@@]3(C)C2CC[C@@H]3C(=O)NC23CC4CC(CC(C4)C2)C3)[C@@]2(C)C=CC(=O)C=C12 (stereo partly specified) | 280 nM | 0.3 nM | 62 nM |  |
| C[C@]12CCC(=O)C=C1NCC1C2CC[C@@]2(C)C1CC[C@@H]2C(=O)NC(c1ccccc1)(c1ccccc1)c1ccccc1 (stereo partly specified) |  | < 0.1 nM | 100 nM |  |
| CCN(CC)C(=O)[C@H]1CCC2C3CN(CC)C4=CC(=O)CC[C@]4(C)C3CC[C@@]21C (stereo partly specified) | 1300 nM |  | 49 nM |  |
| C[C@]12CC[C@H]3[C@@H](CNC4=CC(=O)CC[C@@]43C)[C@@H]1CC[C@@H]2C(=O)OC1[C@H]2C[C@@H]3C[C@@H](C[C@H]1C3)C2 (stereo partly specified) | 6.9 nM | < 0.1 nM | 180 nM |  |
| CCN(CC)C(=O)[C@H]1CCC2C3CN(C)C4=CC(=O)C=C[C@]4(C)C3CC[C@@]21C (stereo partly specified) | 1300 nM | 5.7 nM | 22 nM |  |
| CCCN1CC2C(CC[C@@]3(C)C2CC[C@@H]3C(=O)NC(c2ccccc2)c2ccccc2)[C@@]2(C)C=CC(=O)C=C12 (stereo partly specified) | 340 nM | 1.3 nM | 180 nM |  |
| C[C@]12CCC(=O)C=C1NCC1C2CC[C@@]2(C)C1CC[C@@H]2C(=O)N1CCNCC1 (stereo partly specified) |  |  | 220 nM |  |
| CC(C)CC(=O)[C@H]1CCC2C3CNC4=C(Br)C(=O)CC[C@]4(C)C3CC[C@@]21C (stereo partly specified) | 3.2 nM |  | 2.3 nM |  |
| CCCC(=O)[C@H]1CCC2C3CNC4=CC(=O)CC[C@]4(C)C3CC[C@@]21C (stereo partly specified) | 12 nM |  | 11 nM |  |
| CCN(CC)C(=O)[C@H]1CCC2C3CN(CC(=O)O)C4=CC(=O)CC[C@]4(C)C3CC[C@@]21C (stereo partly specified) | 10000 nM | 1500 nM | 180 nM |  |
| CCN(CC)C(=O)[C@H]1CCC2C3CNC4=C(CN(C)C)C(=O)CC[C@]4(C)C3CC[C@@]21C (stereo partly specified) | 10000 nM | 170 nM | 1200 nM |  |
| CC(C)(C)NC(=O)[C@H]1CCC2C3CN=C4C=C(O)C5CC5[C@]4(C)C3CC[C@@]21C (stereo partly specified) | 49000 nM | 4.4 nM | 300 nM |  |
| C[C@]12CCC(=O)C=C1NCC1C2CC[C@@]2(C)C1CC[C@@H]2C(=O)NN(c1ccccc1)c1ccccc1 (stereo partly specified) |  |  | 160 nM |  |
| CCN(CC)C(=O)[C@H]1CCC2C3CNC4=CC(=O)C=C[C@]4(C)C3CC[C@@]21C (stereo partly specified) | 5800 nM | 3.5 nM | 80 nM |  |
| CCN(CC)C(=O)[C@H]1CCC2C3CNC4=C(C)C(=O)C=C[C@]4(C)C3CC[C@@]21C (stereo partly specified) | 280 nM | 8.1 nM | 91 nM |  |
| CC(C)(C)NC(=O)[C@H]1CCC2C3CNC4=CC(=O)C=C[C@]4(C)C3CC[C@@]21C (stereo partly specified) | 2400 nM | 1.8 nM | 2200 nM |  |
| CC(C)CC(=O)[C@H]1CCC2C3CNC4=CC(=O)CC[C@]4(C)C3CC[C@@]21C (stereo partly specified) |  | < 0.1 nM | 10 nM |  |

| Structure (SMILES) | Ki [1] | IC50 [2] | Ki [3] | Reduction (Rattus norvegicus) |
| --- | --- | --- | --- | --- |
| CCCCCCN1CC2C(CC[C@@]3(C)C2CC[C@@H]3C(=O)N(CC)CC)[C@@]2(C)CCC(=O)C=C12 (stereo partly specified) | 5900 nM |  | 11000 nM |  |
| C[C@]12CCC(=O)C=C1NCC1C2CC[C@@]2(C)C1CC[C@@H]2C(=O)CC1CCCCC1 (stereo partly specified) | 4 nM | < 0.1 nM | 16 nM |  |
| CCN(CC)C(=O)[C@H]1CCC2C3CNC4=C(Cl)C(=O)CC[C@]4(C)C3CC[C@@]21C (stereo partly specified) | 51 nM |  | 27 nM |  |
| CCN(CC)C(=O)[C@H]1CCC2C3CN(C(C)=O)C4=CC(=O)CC[C@]4(C)C3CC[C@@]21C (stereo partly specified) | 40000 nM | 3000 nM | 34000 nM |  |
| C[C@]12CCC(=O)C=C1NCC1C2CC[C@@]2(C)C1CC[C@@H]2C(=O)N1CCSCC1 (stereo partly specified) |  |  | 31 nM |  |
| CC1=C2N(C)CC3C(CC[C@@]4(C)C3CC[C@@H]4C(=O)NC(C)(C)C)[C@@]2(C)CCC1=O (stereo partly specified) | 60 nM |  | 23 nM |  |
| CCN(CC)C(=O)[C@H]1CCC2C3CNC4=CC(=O)C(C)C[C@]4(C)C3CC[C@@]21C (stereo partly specified) | 3500 nM | 3.4 nM | 510 nM |  |
| CC(C)(C)NC(=O)[C@H]1CCC2C3CNC4=CC(=O)CC[C@]4(C)C3CC[C@@]21C (stereo partly specified) |  |  | 150 nM |  |
| CN1CC2C(CC[C@@]3(C)C2CC[C@@H]3C(=O)NC23CC4CC(CC(C4)C2)C3)[C@@]2(C)CCC(=O)C(Br)=C12 (stereo partly specified) | 8.6 nM | 1.7 nM | 8.3 nM |  |
| CCN(CC)C(=O)[C@H]1CCC2C3CN(C(C)C)C4=CC(=O)CC[C@]4(C)C3CC[C@@]21C (stereo partly specified) | 3400 nM | 4.9 nM | 1100 nM |  |
| C[C@]12CCC(=O)C=C1NCC1C2CC[C@@]2(C)C1CC[C@@H]2C(=O)c1cccc2ccccc12 (stereo partly specified) | 15 nM | < 0.1 nM | 7.8 nM |  |
| CCN(CC)C(=O)[C@H]1CCC2C3CNC4=CC(=O)CC[C@]4(C)C3CC[C@@]21C (stereo partly specified) |  |  | 60 nM |  |
| CCN(CC)C(=O)[C@H]1CCC2C3CN(Cc4ccccc4)C4=CC(=O)CC[C@]4(C)C3CC[C@@]21C (stereo partly specified) | 10000 nM |  | 16000 nM |  |
| CCN(CC)C(=O)[C@H]1CCC2C3CN=C4C=C(O)C5CC5[C@]4(C)C3CC[C@@]21C (stereo partly specified) | 14000 nM | 1.8 nM | 95 nM |  |
| CCN(CC)C(=O)[C@H]1CCC2C3CNC4=C(I)C(=O)CC[C@]4(C)C3CC[C@@]21C (stereo partly specified) | 690 nM |  | 15 nM |  |
| CC(C)c1cc(C(C)C)c(C(=O)[C@H]2CCC3C4CNC5=CC(=O)CC[C@]5(C)C4CC[C@@]32C)c(C(C)C)c1 (stereo partly specified) | 280 nM | 0.5 nM | 1900 nM |  |
| C[C@]12CCC(=O)C=C1NCC1C2CC[C@@]2(C)C1CC[C@@H]2C(=O)N1CCCCC1 (stereo partly specified) | 85 nM |  | 110 nM |  |
| CCN(CC)C(=O)[C@H]1CCC2C3CN(C)C4=C(C)C(=O)CC[C@]4(C)C3CC[C@@]21C (stereo partly specified) | 82 nM |  | 11 nM |  |
| C[C@]12CCC(=O)C=C1NCC1C2CC[C@@]2(C)C1CC[C@@H]2C(=O)NC(C1CCCCC1)C1CCCCC1 (stereo partly specified) |  |  | 4000 nM |  |
| CCCCN1CC2C(CC[C@@]3(C)C2CC[C@@H]3C(=O)N(CC)CC)[C@@]2(C)CCC(=O)C=C12 (stereo partly specified) | 7800 nM |  | 3600 nM |  |
| CCN(CC)C(=O)[C@H]1CCC2C3CNC4=C(C)C(=O)CC[C@]4(C)C3CC[C@@]21C (stereo partly specified) | 40 nM |  | 18 nM | 0% |
| CC(C)(C)N(O)C(=O)[C@H]1CCC2C3CNC4=CC(=O)CC[C@]4(C)C3CC[C@@]21C (stereo partly specified) | 38 nM |  | 62 nM |  |
| CCN(CC)C(=O)[C@H]1CCC2C3CCNC4=CC(=O)CC[C@]4(C)C3CC[C@@]21C (stereo partly specified) | 1000 nM | 3.8 nM | 1500 nM |  |
| CCCN1CC2C(CC[C@@]3(C)C2CC[C@@H]3C(=O)N(CC)CC)[C@@]2(C)CCC(=O)C=C12 (stereo partly specified) | 24000 nM |  | 520 nM |  |
| CCC1=C2NCC3C(CC[C@@]4(C)C3CC[C@@H]4C(=O)N(CC)CC)[C@@]2(C)CCC1=O (stereo partly specified) | 4100 nM | 180 nM | 47 nM |  |
| CCN(CC)C(=O)[C@H]1CCC2C3CN(C)C4=CC(=O)C5CC5[C@]4(C)C3CC[C@@]21C (stereo partly specified) | 10000 nM |  | 10 nM |  |
| CC(C)(C)NC(=O)[C@H]1CC[C@H]2[C@@H]3CC=C4C=C(C(=O)O)CC[C@]4(C)[C@H]3CC[C@]12C [EPRISTERIDE] | 1600 nM | 0.18 nM | 160 nM |  |

Reference: ChEMBL document CHEMBL1127590 (J Med Chem, 1994)
